Test results from ChEMBL document CHEMBL1127682, “Resolution, absolute stereochemistry, and pharmacology of the S-(+)- and R-(-)-isomers of the apparent partial AMPA receptor agonist (R,S)-2-amino-3-(3-hydroxy-5-phenylisoxazol-4-yl)propionic acid [(R,S)-APPA]” (J Med Chem, 1994).

Assays:
[1] = molecular target: Glutamate receptor ionotropic, kainate; test: Compound was evaluated for the inhibition of binding of [3H]-Kainic acid to kianic acid receptor; assay type: protein-complex assay
[2] = molecular target: Glutamate NMDA receptor; test: Compound was evaluated for the inhibition of binding of [3H]- CPP to NMDA receptor; assay type: protein-complex assay
[3] = molecular target: T1, Glutamate receptor ionotropic, AMPA (Rattus norvegicus, UniProt P19490+P19491+P19492+P19493); test: Compound was evaluated for the antagonist activity on AMPA receptor in rat cortical wedge preparation; assay type: functional
[4] = molecular target: Glutamate receptor ionotropic, NMDA 1 (Rattus norvegicus, UniProt P35439); test: Compound was evaluated for the inhibition of binding of [3H]glycine to NMDA receptor
[5] = molecular target: T1, Glutamate receptor ionotropic, AMPA; test: Compound was evaluated for the inhibition of binding of [3H]AMPA to the AMPA receptor; assay type: protein-complex assay
[6] = molecular target: Glutamate NMDA receptor; test: Compound was evaluated for the inhibition of binding of [3H]- MK-801 to NMDA receptor; assay type: protein-complex assay
[7] = species on record: Rattus norvegicus; test: The compound was evaluated for agonist sensitivity to antagonist NBQX; assay type: functional
In short: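 Rat cortical wedges (500-μm, cortex plus corpus callosum) superfused with Mg2+- and Ca2+-free oxygenated Krebs buffer at room temperature; agonist depolarization concentration-response curves recorded with and without 0.5 μM NBQX; pKi calculated from the parallel shift; means ± SEM of at least three experiments.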

[8] = molecular target: T1, Glutamate receptor ionotropic, AMPA; test: Compound was evaluated for the agonist activity on AMPA receptor in rat cortical wedge preparation; assay type: functional

Compound	IC50 [1] [µM]	IC50 [2] [µM]	Ki [3] [µM]	IC50 [4] [µM]	IC50 [5] [µM]	IC50 [6] [µM]	EC50 [8] [µM]	Log Ki [7]
Cc1onc(O)c1CC(N)C(=O)O (racemic) [(R,S)-AMPA]	–	–	–	–	–	–	–	-6.56
C=C(C)[C@H]1CN[C@H](C(=O)O)[C@H]1CC(=O)O [KAINIC ACID]	–	> 100	–	> 100	–	> 100	–	-5.42

Further lines, with some results ahead:

IC50 [1] [µM]	IC50 [2] [µM]	Ki [3] [µM]	IC50 [4] [µM]	IC50 [5] [µM]	IC50 [6] [µM]	EC50 [8] [µM]	Compound	Log Ki [7]
> 100	> 100	286	> 100	> 100	> 100	–	N[C@H](Cc1c(O)noc1-c1ccccc1)C(=O)O	–
> 100	> 100	–	> 100	6	> 100	230	N[C@@H](Cc1c(O)noc1-c1ccccc1)C(=O)O	-6.3
> 100	> 100	–	> 100	35	> 100	385	NC(Cc1c(O)noc1-c1ccccc1)C(=O)O (racemic)	–
